These results are taken from paper PMC2697266 (Nature, 2009).

Series [1] concerns JARID1APHD1 (the first PHD finger of JARID1A). Nature of the series: Biotinylated histone peptide pull-down, JARID1APHD1. Particulars: 50mM Tris pH 7.5, 150mM NaCl; qualitative. The series is classed as binding, human. Summed up: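 Biotinylated histone peptides were bound to recombinant PHD protein and captured on avidin beads. Beads were washed extensively in 50mM Tris pH 7.5, 150mM NaCl (250mM for stringent washes), 0.05% NP-40, 0.3mg/ml BSA and 1mM DTT; bound protein was then assessed.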

Series [2] is described as follows: 15N NMR relaxation, rotational correlation time. The series is classed as physicochemical. The following applies: 15N R2/R1 ratios, pH 7.0, 25°C; estimated. Put shortly: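 0.2-0.5 mM uniformly 15N-labeled JARID1A PHD3 (bacterial His6-SUMO fusion, cleaved, purified by Ni-NTA and gel filtration), free or with unlabeled H3 1-9 K4me3 peptide. R1 and R2 measured with standard pulse sequences at 25°C, 800 MHz with cryoprobe; correlation time estimated from R2/R1 ratios.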

For the substance “H3K4me0: unmodified H3K4 histone peptide”, the “interaction with JARID1APHD1 in peptide pull-down” value in series [1] is on record as “interacted”.

As to “JARID1APHD3: C-terminal PHD finger of JARID1A (amino acids 1601-1660) (EESDDENAVCAAQNCQRPCKDKVDWVQCDGGCDEWFHQVCVGVSPEMAENEDYICINCAK; left off: GST, end not stated, kept)”, the rotational correlation time in series [2] is on record as 3.5 ns.
